Experimental data: ChEMBL document CHEMBL1124770, “Synthesis and pharmacological evaluation of amino, azido, and nitrogen mustard analogues of 10-substituted cannabidiol and 11- or 12-substituted delta 8-tetrahydrocannabinol” (1990)

Assays:
Assay type in all cases: functional
[1] = test system: Mus musculus; experiment: Tail-flick latency was determined at a concentration of 3 mg/kg.
Outline: (§1)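 Mice, drug suspended in ethanol/emulphor/saline (1:1:18) and given by tail-vein injection (0.1 mL/10 g). Antinociception measured as tail-flick latency (s). Vehicle and Δ9-THC positive controls run in each daily experiment. Data given as mean ± SEM. ANOVA with Dunnett's t test against control, p < 0.05 (two-tailed).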

[2] = test system: Mus musculus; experiment: Evaluated for catalepsy activity in mice and percentage immobility was determined at a concentration of 3 mg/kg.
Outline: (§2)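 Mice, single tail-vein injection (0.1 mL/10 g) in ethanol/emulphor/saline (1:1:18). Catalepsy scored by ring test as % immobility, per previously reported methods. Vehicle and Δ9-THC positive-control groups run in each daily experiment. Mean ± SEM; ANOVA with Dunnett's t test versus control, p < 0.05 two-tailed.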

[3] = test system: Mus musculus; experiment: Evaluated for hypothermic activity in mice at a dose of 3 mg/kg.
Outline: (§3)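 Mice dosed by tail-vein injection (0.1 mL/10 g) in ethanol/emulphor/saline (1:1:18). Body temperature change (°C) measured by previously reported methods. Vehicle and Δ9-THC positive controls run each day. Mean ± SEM; ANOVA with Dunnett's t test versus control, p < 0.05 two-tailed.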

[4] = test system: Mus musculus; experiment: Evaluated for reduction in spontaneous locomotor activity in mice, at a dose of 0 mg/Kg
Outline: (§4)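 Tail-vein injection in mice (0.1 mL/10 g; ethanol/emulphor/saline 1:1:18). Spontaneous locomotor activity counted as counts/10 min, per previously reported methods. Daily vehicle and Δ9-THC positive controls. Mean ± SEM; ANOVA with Dunnett's t test, p < 0.05 two-tailed.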

[5] = test system: Mus musculus; experiment: Tail-flick latency was determined at a concentration of 0 mg/Kg.
Outline: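 Antinociception in mice by tail-flick latency (s), per previously reported methods, after tail-vein injection (0.1 mL/10 g) in ethanol/emulphor/saline (1:1:18). Vehicle and Δ9-THC controls run daily. Mean ± SEM; ANOVA with Dunnett's t test, p < 0.05 two-tailed.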

[6] = test system: Mus musculus; experiment: Evaluated for catalepsy activity in mice and percentage immobility was determined at a concentration of 0 mg/Kg.; outline: as §2
[7] = test system: Mus musculus; experiment: Evaluated for reduction in spontaneous locomotor activity in mice at a dose of 3 mg/Kg; outline: as §4
[8] = test system: Mus musculus; experiment: Evaluated for hypothermic activity in mice at a dose of 0 mg/Kg.; outline: as §3
[9] = test system: Mus musculus; experiment: Evaluated for hypothermic activity in mice at a dose of 100 mg/Kg administered intraventricularly
Outline: (§5)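 Intraventricular injection in mice, 5 μL volume, in ethanol/emulphor/saline (1:1:18) vehicle. Change in body temperature (°C) recorded by previously reported methods, with vehicle and Δ9-THC controls. Mean ± SEM; ANOVA with Dunnett's t test versus control, p < 0.05 two-tailed.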

[10] = test system: Mus musculus; experiment: Evaluated for reduction in spontaneous locomotor activity in mice, at a dose of 0 mg/Kg administered intraventricularly
Outline: (§6)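 Mice given intraventricular injection of 5 μL in ethanol/emulphor/saline (1:1:18). Spontaneous locomotor activity recorded as counts/10 min by previously reported methods, alongside vehicle and Δ9-THC controls. Mean ± SEM; ANOVA with Dunnett's t test, p < 0.05 two-tailed.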

[11] = test system: Mus musculus; experiment: Evaluated for reduction in spontaneous locomotor activity in mice at a dose of 100 mg/Kg administered intraventricularly; outline: as §6
[12] = test system: Mus musculus; experiment: Evaluated for hypothermic activity in mice at a dose of 150 mg/Kg administered intraventricularly; outline: as §5
[13] = test system: Mus musculus; experiment: Tail-flick latency was determined at a concentration of 0 mg/Kg administered intraventricularly
Outline: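 Tail-flick latency (s) in mice after intraventricular injection (5 μL) of ethanol/emulphor/saline (1:1:18) vehicle, measured by previously reported methods. Mean ± SEM; ANOVA with Dunnett's t test, p < 0.05 two-tailed.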

[14] = test system: Mus musculus; experiment: Evaluated for hypothermic activity in mice at a dose of 0 mg/Kg administered intraventricularly; outline: as §5
[15] = test system: Mus musculus; experiment: Evaluated for reduction in spontaneous locomotor activity in mice at a dose of 150 mg/Kg administered intraventricularly; outline: as §6
[16] = test system: Mus musculus; experiment: Evaluated for catalepsy activity in mice and percentage immobility was determined at a concentration of 3 mg/Kg.; outline: as §2
[17] = test system: Mus musculus; experiment: Evaluated for hypothermic activity in mice at a dose of 6 mg/kg.; outline: as §3
[18] = test system: Mus musculus; experiment: Tail-flick latency was determined at a concentration of 5 mg/Kg.; outline: as §1
[19] = test system: Mus musculus; experiment: Evaluated for reduction in spontaneous locomotor activity in mice at a dose of 5 mg/Kg; outline: as §4
[20] = test system: Mus musculus; experiment: Evaluated for reduction in spontaneous locomotor activity in mice at a dose of 6 mg/Kg; outline: as §4
[21] = test system: Mus musculus; experiment: Evaluated for hypothermic activity in mice at a dose of 5 mg/Kg.; outline: as §3
[22] = test system: Mus musculus; experiment: Tail-flick latency was determined at a concentration of 6 mg/kg.; outline: as §1
[23] = test system: Mus musculus; experiment: Evaluated for catalepsy activity in mice and percentage immobility was determined at a concentration of 5 mg/kg.; outline: as §2
[24] = test system: Mus musculus; experiment: Tail-flick latency was determined at a concentration of 3 mg/Kg.; outline: as §1
[25] = test system: Mus musculus; experiment: Evaluated for reduction in spontaneous locomotor activity in mice at a dose of 100 mg/Kg; outline: as §4
[26] = test system: Mus musculus; experiment: Evaluated for catalepsy activity in mice and percentage immobility was determined at a concentration of 100 mg/Kg.; outline: as §2
[27] = test system: Mus musculus; experiment: Tail-flick latency was determined at a concentration of 100 mg/Kg.; outline: as §1
[28] = test system: Mus musculus; experiment: Evaluated for hypothermic activity in mice at a dose of 100 mg/Kg.; outline: as §3

C=C(CNCC)[C@@H]1CCC(C)=CC1c1c(O)cc(CCCCC)cc1O (stereo partly drawn)
Tail flick latency [1]: 1 s | Immobility [2]: 7% | Temperature [3]: <-2.1 °C | Spont activity [4]: 53 Counts 10min-1 | Tail flick latency [5]: 0.6 s | Immobility [6]: 4% | Spont activity [7]: <27 Counts 10min-1 | Temperature [8]: -0.8 °C

C=C(CN(CCCl)CCCl)[C@@H]1CCC(C)=CC1c1c(O)cc(CCCCC)cc1O (stereo partly drawn)
Temperature [9]: -1.8 °C | Spont activity [10]: 90 Counts 10min-1 | Spont activity [11]: 81 Counts 10min-1 | Temperature [12]: <-3.8 °C | Tail flick latency [13]: -0.2 s | Temperature [14]: -1.1 °C | Spont activity [15]: 75 Counts 10min-1

CCCCCc1cc(O)c2c(c1)OC(C)(CN)[C@@H]1CC=C(C)CC21 (stereo partly drawn)
Immobility [16]: 24% | Temperature [17]: <-3 °C | Temperature [3]: -1.1 °C | Spont activity [4]: 68 Counts 10min-1 | Tail flick latency [18]: <1.9 s | Tail flick latency [5]: 0.6 s | Spont activity [19]: <42 Counts 10min-1 | Spont activity [20]: <25 Counts 10min-1 | Temperature [21]: -0.7 °C | Tail flick latency [22]: 1.1 s | Immobility [23]: 15% | Immobility [6]: 13% | Tail flick latency [24]: 1.1 s | Spont activity [7]: <43 Counts 10min-1 | Temperature [8]: -0.8 °C

C=C(C)[C@@H]1CCC(C)=CC1c1c(O)cc(O)cc1CCCCC (stereo partly drawn)
Spont activity [25]: 57 Counts 10min-1 | Immobility [26]: <30% | Spont activity [4]: 45 Counts 10min-1 | Tail flick latency [5]: 0.2 s | Immobility [6]: 4% | Tail flick latency [27]: 0.8 s | Temperature [8]: -1.4 °C | Temperature [28]: -3.5 °C
